Results reported in ChEMBL document CHEMBL3826896, “Synthesis of lignan conjugates via cyclopropanation: Antimicrobial and antioxidant studies” (Bioorg Med Chem Lett, 2016).
≈ marks a conversion by molar mass, not a printed value.

Test system: not listed separately
Assay: Antioxidant activity assessed as DPPH radical scavenging activity at 100 ug/ml after 20 mins by spectrophotometry relative to control
Format: physicochemical
Details: not given
Method in brief: (§1)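 Radical scavenging measured in vitro by DPPH and by hydroxyl radical scavenging assays. Each run in triplicate at five concentrations, reported as mean ± SD of three replicates.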

Row | Activity [%] | SMILES
1 | 28.96 | CCOC(=O)[C@@H]1CC(=O)c2sccc2[C@H]1c1ccc(OCC)cc1
2 | 25.54 | CCOC(=O)[C@@H]1CC(=O)c2sccc2[C@H]1c1ccc(OC)c(OC)c1
3 | 28.65 | O=C1O[C@H]([C@@H](O)CO)C(O)=C1O [ASCORBIC ACID]

Test system: not listed separately
Assay: Antioxidant activity assessed as DPPH radical scavenging activity at 80 ug/ml after 20 mins by spectrophotometry relative to control
Format: physicochemical
Details: not given
Method in brief: as §1

Row | Activity [%] | SMILES
4 | 25.43 | CCOC(=O)[C@@H]1CC(=O)c2sccc2[C@H]1c1ccc(OCC)cc1
5 | 22.87 | CCOC(=O)[C@@H]1CC(=O)c2sccc2[C@H]1c1ccc(OC)c(OC)c1
6 | 24.25 | O=C1O[C@H]([C@@H](O)CO)C(O)=C1O [ASCORBIC ACID]

Test system: Streptococcus pyogenes
Assay: Antimicrobial activity against Streptococcus pyogenes after 24 hrs by broth dilution method
Format: functional
Details: not given
Method in brief: (§2)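 MIC by broth dilution in triplicate, reported as mean ± SD. Panel: bacteria S. aureus, S. pyogenes, E. coli; fungi C. neoformans, A. niger, A. flavus. Ciprofloxacin served as positive control for bacteria and nystatin for fungi. DMSO was the solvent and solvent control.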

Row | MIC [µg/mL] | SMILES
7 | 75 (≈ 208 µM) | CCOC(=O)C1C(C(=O)c2cccs2)C1c1cc(OC)cc(OC)c1 (stereo not drawn)
8 | 50 (≈ 145 µM) | CCOC(=O)[C@@H]1CC(=O)c2sccc2[C@H]1c1ccc(OCC)cc1
9 | 50 (≈ 139 µM) | CCOC(=O)[C@@H]1CC(=O)c2sccc2[C@H]1c1ccc(OC)c(OC)c1

Test system: Aspergillus flavus
Assay: Antimicrobial activity against Aspergillus flavus after 72 hrs by broth dilution method
Format: functional
Details: not given
Method in brief: as §2

Row | MIC [µg/mL] | SMILES
10 | 75 (≈ 208 µM) | CCOC(=O)C1C(C(=O)c2cccs2)C1c1cc(OC)cc(OC)c1 (stereo not drawn)
11 | 100 (≈ 290 µM) | CCOC(=O)[C@@H]1CC(=O)c2sccc2[C@H]1c1ccc(OCC)cc1
12 | 50 (≈ 139 µM) | CCOC(=O)[C@@H]1CC(=O)c2sccc2[C@H]1c1ccc(OC)c(OC)c1

Test system: not listed separately
Assay: Antioxidant activity assessed as hydroxyl radical scavenging activity at 40 ug/ml after 60 mins relative to control
Format: physicochemical
Details: 1 h
Method in brief: as §1

Row | Activity [%] | SMILES
13 | 19.76 | CCOC(=O)[C@@H]1CC(=O)c2sccc2[C@H]1c1ccc(OCC)cc1
14 | 16.64 | CCOC(=O)[C@@H]1CC(=O)c2sccc2[C@H]1c1ccc(OC)c(OC)c1

Test system: Staphylococcus aureus
Assay: Antimicrobial activity against Staphylococcus aureus after 24 hrs by broth dilution method
Format: functional
Details: not given
Method in brief: as §2

Row | MIC [µg/mL] | SMILES
15 | 50 (≈ 139 µM) | CCOC(=O)C1C(C(=O)c2cccs2)C1c1cc(OC)cc(OC)c1 (stereo not drawn)
16 | 75 (≈ 218 µM) | CCOC(=O)[C@@H]1CC(=O)c2sccc2[C@H]1c1ccc(OCC)cc1
17 | 50 (≈ 139 µM) | CCOC(=O)[C@@H]1CC(=O)c2sccc2[C@H]1c1ccc(OC)c(OC)c1

Test system: Aspergillus niger
Assay: Antimicrobial activity against Aspergillus niger after 72 hrs by broth dilution method
Format: functional
Details: not given
Method in brief: as §2

Row | MIC [µg/mL] | SMILES
18 | 50 (≈ 139 µM) | CCOC(=O)C1C(C(=O)c2cccs2)C1c1cc(OC)cc(OC)c1 (stereo not drawn)
19 | 75 (≈ 218 µM) | CCOC(=O)[C@@H]1CC(=O)c2sccc2[C@H]1c1ccc(OCC)cc1
20 | 25 (≈ 69.4 µM) | CCOC(=O)[C@@H]1CC(=O)c2sccc2[C@H]1c1ccc(OC)c(OC)c1

Test system: not listed separately
Assay: Antioxidant activity assessed as hydroxyl radical scavenging activity at 80 ug/ml after 60 mins relative to control
Format: physicochemical
Details: 1 h
Method in brief: as §1

Row | Activity [%] | SMILES
21 | 34.13 | CCOC(=O)[C@@H]1CC(=O)c2sccc2[C@H]1c1ccc(OCC)cc1
22 | 30.37 | CCOC(=O)[C@@H]1CC(=O)c2sccc2[C@H]1c1ccc(OC)c(OC)c1

Test system: not listed separately
Assay: Antioxidant activity assessed as hydroxyl radical scavenging activity at 100 ug/ml after 60 mins relative to control
Format: physicochemical
Details: 1 h
Method in brief: as §1

Row | Activity [%] | SMILES
23 | 37.99 | CCOC(=O)[C@@H]1CC(=O)c2sccc2[C@H]1c1ccc(OCC)cc1
24 | 34.02 | CCOC(=O)[C@@H]1CC(=O)c2sccc2[C@H]1c1ccc(OC)c(OC)c1

Test system: not listed separately
Assay: Antioxidant activity assessed as DPPH radical scavenging activity at 20 ug/ml after 20 mins by spectrophotometry relative to control
Format: physicochemical
Details: not given
Method in brief: as §1

Row | Activity [%] | SMILES
25 | 17.08 | CCOC(=O)[C@@H]1CC(=O)c2sccc2[C@H]1c1ccc(OCC)cc1
26 | 14.65 | CCOC(=O)[C@@H]1CC(=O)c2sccc2[C@H]1c1ccc(OC)c(OC)c1
27 | 15.08 | O=C1O[C@H]([C@@H](O)CO)C(O)=C1O [ASCORBIC ACID]

Test system: not listed separately
Assay: Antioxidant activity assessed as DPPH radical scavenging activity at 60 ug/ml after 20 mins by spectrophotometry relative to control
Format: physicochemical
Details: not given
Method in brief: as §1

Row | Activity [%] | SMILES
28 | 22.87 | CCOC(=O)[C@@H]1CC(=O)c2sccc2[C@H]1c1ccc(OCC)cc1
29 | 20.93 | CCOC(=O)[C@@H]1CC(=O)c2sccc2[C@H]1c1ccc(OC)c(OC)c1
30 | 21.98 | O=C1O[C@H]([C@@H](O)CO)C(O)=C1O [ASCORBIC ACID]

Test system: Escherichia coli
Assay: Antimicrobial activity against Escherichia coli after 24 hrs by broth dilution method
Format: functional
Details: not given
Method in brief: as §2

Row | MIC [µg/mL] | SMILES
31 | 75 (≈ 208 µM) | CCOC(=O)C1C(C(=O)c2cccs2)C1c1cc(OC)cc(OC)c1 (stereo not drawn)
32 | 50 (≈ 145 µM) | CCOC(=O)[C@@H]1CC(=O)c2sccc2[C@H]1c1ccc(OCC)cc1
33 | 25 (≈ 69.4 µM) | CCOC(=O)[C@@H]1CC(=O)c2sccc2[C@H]1c1ccc(OC)c(OC)c1

Test system: not listed separately
Assay: Antioxidant activity assessed as hydroxyl radical scavenging activity at 60 ug/ml after 60 mins relative to control
Format: physicochemical
Details: 1 h
Method in brief: as §1

Row | Activity [%] | SMILES
34 | 26.98 | CCOC(=O)[C@@H]1CC(=O)c2sccc2[C@H]1c1ccc(OCC)cc1
35 | 24.07 | CCOC(=O)[C@@H]1CC(=O)c2sccc2[C@H]1c1ccc(OC)c(OC)c1

Test system: not listed separately
Assay: Antioxidant activity assessed as hydroxyl radical scavenging activity at 20 ug/ml after 60 mins relative to control
Format: physicochemical
Details: 1 h
Method in brief: as §1

Row | Activity [%] | SMILES
36 | 15.43 | CCOC(=O)[C@@H]1CC(=O)c2sccc2[C@H]1c1ccc(OCC)cc1
37 | 12.23 | CCOC(=O)[C@@H]1CC(=O)c2sccc2[C@H]1c1ccc(OC)c(OC)c1

Test system: Cryptococcus neoformans
Assay: Antimicrobial activity against Cryptococcus neoformans after 72 hrs by broth dilution method
Format: functional
Details: not given
Method in brief: as §2

Row | MIC [µg/mL] | SMILES
38 | 50 (≈ 139 µM) | CCOC(=O)C1C(C(=O)c2cccs2)C1c1cc(OC)cc(OC)c1 (stereo not drawn)
39 | 25 (≈ 72.6 µM) | CCOC(=O)[C@@H]1CC(=O)c2sccc2[C@H]1c1ccc(OCC)cc1
40 | 25 (≈ 69.4 µM) | CCOC(=O)[C@@H]1CC(=O)c2sccc2[C@H]1c1ccc(OC)c(OC)c1

Test system: not listed separately
Assay: Antioxidant activity assessed as DPPH radical scavenging activity at 40 ug/ml after 20 mins by spectrophotometry relative to control
Format: physicochemical
Details: not given
Method in brief: as §1

Row | Activity [%] | SMILES
41 | 18.54 | CCOC(=O)[C@@H]1CC(=O)c2sccc2[C@H]1c1ccc(OCC)cc1
42 | 14.76 | CCOC(=O)[C@@H]1CC(=O)c2sccc2[C@H]1c1ccc(OC)c(OC)c1
43 | 16.87 | O=C1O[C@H]([C@@H](O)CO)C(O)=C1O [ASCORBIC ACID]
